# Bfl-1 A1 inh: inhibitors of the anti-apoptotic protein A1, read as caspase activation. AID 2462. caspase activation, % (concentration not given with the values). 0.066% of 330,000 active. MEF A1-2A-BIM cells, Caspase-Glo 3/7 luminescence, 3 h; percent of clofoctol response, vehicle zero;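 active means over half of replicate activation scores above 10%, or exactly half above 10 with the replicate mean above 10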
# LANA-H2A inh: blocks KSHV LANA binding to histone H2A/H2B | Q9QR71 | cell-free LANA-H2A/H2B peptide, fluorescence polarization | inhibition, % (no concentration beside the values) | 0.6% of 320,000 active; in the data active means inhibition mostly above about 10%, no sharp cut-off; inactive means mostly below about 6.7%
# AI-2 QS mod: modulates the Vibrio harveyi AI-2 quorum sensing system. Vibrio harveyi JMH597 AI-2 luminescence/OD600 ratio, 9 h; active compounds read low; strain lacks LuxN and CqsS sensors; 0 = neutral-control median. activity change, % at 7.5 µM. 0.4% of 300,000 active. AID 2094; in the data active means activity change below about -75%, passing the limit was not always enough;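 further: luminescence divided by OD600 gain over 9 h not by final OD600 alone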
# HKDC1 inhibitor: HKDC1 (human) hexokinase inhibition; Q2TB90; recombinant HKDC1, G6PDH/diaphorase resazurin coupled fluorescence; inhibition, % at 20 µM; 0.16% of 340,000 active; AID 493160;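 active means inhibition above about 35% when tested at 20 µM, limit read from the data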;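 further: plate controls were DMSO wells with enzyme for no effect and DMSO wells lacking enzyme for full effect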
#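 Test system: HK5 enzyme. Quantity: 5 µg/mL HK5 final. Reagent: glucose and ATP substrates. Schedule: 90 min reaction incubation at room temperature, dark. Technique: resazurin-to-resorufin fluorescence via G6PDH and diaphorase coupling, 525/613 nm. Control set: DMSO wells with and without enzyme mix.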
# ATG4B inh: inhibitors of human ATG4B cysteine protease; Q9Y4P1; ATG4B cleavage of LC3-PLA2, NBD-HPC fluorescence, 1 h; inhibition, % at 8.33 µM; 0.51% of 340,000 active; AID 504462; in the data active means inhibition above about 40%
# Target sequence (Q9Y4P1 whole entry, looked up): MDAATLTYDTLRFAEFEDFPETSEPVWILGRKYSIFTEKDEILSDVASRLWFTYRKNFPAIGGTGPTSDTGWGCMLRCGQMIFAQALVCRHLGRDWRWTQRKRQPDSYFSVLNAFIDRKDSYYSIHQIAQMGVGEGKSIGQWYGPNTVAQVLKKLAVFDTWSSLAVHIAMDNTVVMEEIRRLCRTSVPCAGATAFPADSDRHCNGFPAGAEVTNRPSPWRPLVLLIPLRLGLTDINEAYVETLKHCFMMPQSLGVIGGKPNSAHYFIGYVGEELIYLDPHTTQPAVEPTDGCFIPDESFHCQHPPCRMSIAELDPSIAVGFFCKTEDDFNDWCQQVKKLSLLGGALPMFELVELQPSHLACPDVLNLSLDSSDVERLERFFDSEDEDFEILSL
# HDAC3 inhib: inhibitors of human histone deacetylase 3; O15379; AID 2718; 0.15% of 320,000 active; recombinant HDAC3, fluorogenic peptide/trypsin coupled, fluorescence; inhibition, % at 8.3 µM; in the data active means inhibition above about 26%, passing the limit was not always enough
# Starred values were filed as active, the others as inactive; · = not tested or not shown; + = active, no number. Most compounds without a hit are left out; they make up all but 1.8% or so of the library.
SMILES,Bfl-1 A1 inh,LANA-H2A inh,AI-2 QS mod,HKDC1 inhibitor,ATG4B inh,HDAC3 inhib
O=[N+]([O-])c1ccc(N/N=C/c2ccc[nH]2)cc1,0.2,+,·,-4.2,10.2,17.7
CC1C2CC(C(CN(C)C)/C2=N/O)C1(C)C (stereo not given),-0.3,66.5*,25.4,7.5,2.7,2.3
CN(C)C(=O)CCc1ccc2c3c([nH]c2c1)[C@]1(CCC2CCCC2)[C@@H](C(=O)N2CCOCC2)C[C@H](CC(=O)NCCC2=CCCCC2)C(=O)N1CC3,·,·,·,1.6,-11.5,·
Cc1cc(C)nc(SCc2cn3c(C)cccc3n2)n1,0.4,-7.3,16.1,-3.1,4.6,1.7
O=C(NCc1cccc(F)c1)c1cccc2c1C(=O)c1ccc(N3CCCC3)cc1S2(=O)=O,0.5,25.2*,·,6.0,-7.4,9.9
CC(C)c1nnc(NC(=O)CCC(=O)NCc2cccs2)s1,·,18.2*,13.8,1.4,-3.5,-3.4
CCOC(=O)COn1c(=O)c(-c2cccs2)[n+]([O-])c2ccccc21,0.4,-3.1,6.4,8.0,-10.0,52.6*
CCOC(=O)c1ccc(NC(=O)CN2C(=O)C(CC)SC(CC)C2=O)cc1 (stereo not given),0.3,37.9*,-63.1,2.8,-4.8,-1.5
COc1ccc(OCc2nnc(SCC(=O)Nc3ccc(C)cc3)o2)cc1,0.3,-0.2,·,-5.2,-3.3,-9.0
O=S(Cc1ccc(Cl)cc1)CC(O)COCc1ccc(Cl)cc1 (stereo not given),-0.3,19.1*,6.0,-7.5,-2.7,1.3
CC12CC3OC3CC1CCC1C2CCC2(C)C1CCC21OCCO1 (stereo not given),·,·,·,-1.7,3.1,·
CC(=O)NC1CC2CCCC(C1)N2C(=O)Nc1cccc(Cl)c1 (stereo not given),·,·,·,-4.0,5.1,·
COc1cccc(-c2noc(C3CCCN(C(=O)Cc4ccccc4)C3)n2)c1 (stereo not given),1.4,10.6*,1.3,-2.9,10.9,-4.1
C=CC[C@@H](CC(=O)N(CCO)Cc1ccccc1)C(=O)N[C@H](COC(=O)[C@@H](CC=C)Cc1ccc(F)cc1)Cc1c[nH]c2ccccc12,-1.6,-3.1,·,4.3,-7.2,8.0
COC(=O)C(Cc1ccccc1)NC(=O)CCC(=O)NC(C)CCc1ccccc1 (stereo not given),0.6,14.3*,14.3,3.4,8.3,-5.8
Cc1ccc(NC(=O)CN(C)C(=O)CCSc2ccc(F)cc2)cc1,-0.5,17.8*,·,-4.2,-15.7,0.7
C/C(Sc1nnc(Cc2ccccc2)o1)=C(\O)c1ccccc1,·,·,·,1.7,5.8,·
CCN(C[C@H]1N[C@@](CC)(C(=O)OC)[C@H]2C(=O)N(Cc3ccccc3)C(=O)[C@@H]12)C(=O)Nc1ccc(C(F)(F)F)cc1,-0.8,+,·,-4.0,-5.8,0.4
COc1cc2c(cc1OC)C(SC)=NC1(CCCC1)C2,-0.6,0.9,9.1,-4.7,0.1,-4.2
C[C@@H]1NC(=O)c2cc([N+](=O)[O-])cc(I)c2NCC[C@@H](C(N)=O)NC(=O)[C@H](CC(N)=O)NC1=O,0.9,18.4*,·,4.6,-6.7,14.4
C=CCNC(=S)N1CCN(Cc2ccccc2)CC1,-0.2,18.1*,5.8,1.1,-1.2,-0.9
CC(C)(C)[C@H]1COC(=O)CC/C=C\C[C@H](CC(=O)N(CCO)Cc2ccccc2)C(=O)N1,-1.2,-1.8,·,-7.3,-2.7,-4.9
C[C@H](CO)N1C[C@H](C)[C@@H](CN(C)S(=O)(=O)c2ccccc2)Oc2ccc(NC(=O)CCC(F)(F)F)cc2C1=O,1.3,28.3*,·,1.6,-13.4,1.8
Cc1cc(NC(=O)COC(=O)[C@@H](NS(=O)(=O)c2ccccc2)C(C)C)no1,1.0,-1.2,10.9,-5.2,-5.4,-2.0
COC(=O)c1cc(N2C(=O)C3C(C2=O)C2(C)C=CC3(C)O2)ccc1Cl (stereo not given),2.3,1.8,-238.3*,·,·,1.4
Cc1ccc2[nH]c3c(c2c1)CCCC3NC(=O)CCl (stereo not given),5.3*,0.0,30.1,5.8,5.0,-1.1
C=CC[C@@H](CC(=O)N(CCO)Cc1ccccc1)C(=O)N[C@H](COC(=O)[C@@H](CC=C)CC(=O)OC(C)(C)C)Cc1ccccc1,·,·,·,1.3,8.9,·
CCC(C)c1c(N)n(S(=O)(=O)c2ccc(C)cc2)oc1=O (stereo not given),·,·,·,1.3,-3.9,·
COC(=O)C1CC2=C(CCC2=O)N(c2ccccc2)C1=O (stereo not given),·,·,·,-6.4,-4.0,·
CCc1nc(Nc2ccc(OC)c(OC)c2)c2nnn(Cc3ccccc3Cl)c2n1,-1.5,-0.2,10.7,-5.4,-1.9,-10.3

# Compound activity deposited in PubChem by several laboratories.
